Published values pooled from the literature.
Each line is one published result; the experiments were not run side by side.
Target: Dual specificity protein kinase TTK (TTK, Homo sapiens, UniProt P33981)
Sequence (P33981 1-857, as in one of the studies): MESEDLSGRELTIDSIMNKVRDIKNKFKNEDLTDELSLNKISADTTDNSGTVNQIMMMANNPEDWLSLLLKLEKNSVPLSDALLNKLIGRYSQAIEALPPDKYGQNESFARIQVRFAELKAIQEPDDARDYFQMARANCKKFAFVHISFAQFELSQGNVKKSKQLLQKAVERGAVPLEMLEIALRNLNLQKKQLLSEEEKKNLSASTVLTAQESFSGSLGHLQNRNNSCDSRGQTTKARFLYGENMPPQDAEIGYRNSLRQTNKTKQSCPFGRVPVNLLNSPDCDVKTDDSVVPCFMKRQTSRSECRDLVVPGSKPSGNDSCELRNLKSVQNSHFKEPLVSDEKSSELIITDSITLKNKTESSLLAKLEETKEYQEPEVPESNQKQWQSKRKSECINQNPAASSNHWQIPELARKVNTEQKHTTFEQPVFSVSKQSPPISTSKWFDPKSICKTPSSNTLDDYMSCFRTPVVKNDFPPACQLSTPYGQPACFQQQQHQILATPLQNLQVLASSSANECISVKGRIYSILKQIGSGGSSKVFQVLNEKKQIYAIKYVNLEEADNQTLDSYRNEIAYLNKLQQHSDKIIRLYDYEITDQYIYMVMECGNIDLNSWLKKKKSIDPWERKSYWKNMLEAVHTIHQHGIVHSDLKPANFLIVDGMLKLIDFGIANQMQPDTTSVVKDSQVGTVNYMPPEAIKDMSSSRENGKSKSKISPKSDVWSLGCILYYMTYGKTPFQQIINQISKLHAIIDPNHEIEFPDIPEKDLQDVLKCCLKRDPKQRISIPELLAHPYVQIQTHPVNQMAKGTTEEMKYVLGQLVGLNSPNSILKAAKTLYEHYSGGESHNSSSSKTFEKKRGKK

SMILES | assay | conditions | quantity | result
CC(C)(C)c1cc(C=C(C#N)C#N)cc(Br)c1O | enzyme activity, inhibitor | 0.5 µM | remaining activity | 101%
N#CC1(c2ccccn2)CCN(Cc2cc(C(=O)O)c(=O)n3ccccc23)CC1 | cell-free assay, competition with immobilised ligand | 1 µM | remaining binding | 88%
Cc1nn(C)cc1-c1nc2c(N3CCN(Cc4ccc(Cl)cc4)CC3)c(Cl)cnc2[nH]1 | binding, competition with immobilised ligand | 1 µM | remaining binding | 100%
Cn1cncc1[C@@](O)(COc1ccc(C#N)cc1-c1ccc(OC(F)(F)F)cc1)c1ccc(C#N)cc1 | cell-free assay, competition with immobilised ligand | 1 µM | remaining binding | 100%
Nc1ncc(-c2nc(N3CCOCC3)nc(N3CCOCC3)n2)c(C(F)F)n1 | binding, competition with immobilised ligand | 10 µM | remaining binding | 84%
Cn1cc(-c2cc(F)cc(N3CCn4c(cc5c4CCCC5)C3=O)c2CO)cc(Nc2ccc(N3CCN(C4COC4)CC3)cn2)c1=O | enzyme activity, inhibitor | 0.1 µM | inhibition | -17%
O=c1[nH]c2ccccc2n1C1CCN(Cc2ccc(-c3[nH]c4cc5ncnc5cc4nc3-c3ccccc3)cc2)CC1 | cell-free assay | 0.5 µM | remaining signal | 104%
Cn1cc(-c2cccc(N3CCc4c(sc5c4CC(C)(C)C5)C3=O)c2CO)cc(Nc2ccncn2)c1=O | enzyme activity, inhibitor | 1 µM | inhibition | -3%
COc1ncccc1-c1cnn2ccc(N3CCN(C(=O)OC(C)C)CC3)nc12 | binding, competition with immobilised ligand | 1 µM | remaining binding | 100%
